High-throughput results (PubChem BioAssay)
TRPC4 agonist = activators of mouse TRPC4 channel; HEK293 TRPC4beta/mu-opioid, Fluo4 calcium fluorescence; stronger effect = higher value; 310,000 compounds, 0.49% hits; B-score at 10 µM; AID 2237; Q9QUQ5;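 active means B-score above 5 SD of library B-scores, and initial fluorescence ratio not above library mean plus 5 SD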;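 further: positive B-score marks a calcium rise read as TRPC4 activation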
Target sequence (Q9QUQ5 whole entry, looked up): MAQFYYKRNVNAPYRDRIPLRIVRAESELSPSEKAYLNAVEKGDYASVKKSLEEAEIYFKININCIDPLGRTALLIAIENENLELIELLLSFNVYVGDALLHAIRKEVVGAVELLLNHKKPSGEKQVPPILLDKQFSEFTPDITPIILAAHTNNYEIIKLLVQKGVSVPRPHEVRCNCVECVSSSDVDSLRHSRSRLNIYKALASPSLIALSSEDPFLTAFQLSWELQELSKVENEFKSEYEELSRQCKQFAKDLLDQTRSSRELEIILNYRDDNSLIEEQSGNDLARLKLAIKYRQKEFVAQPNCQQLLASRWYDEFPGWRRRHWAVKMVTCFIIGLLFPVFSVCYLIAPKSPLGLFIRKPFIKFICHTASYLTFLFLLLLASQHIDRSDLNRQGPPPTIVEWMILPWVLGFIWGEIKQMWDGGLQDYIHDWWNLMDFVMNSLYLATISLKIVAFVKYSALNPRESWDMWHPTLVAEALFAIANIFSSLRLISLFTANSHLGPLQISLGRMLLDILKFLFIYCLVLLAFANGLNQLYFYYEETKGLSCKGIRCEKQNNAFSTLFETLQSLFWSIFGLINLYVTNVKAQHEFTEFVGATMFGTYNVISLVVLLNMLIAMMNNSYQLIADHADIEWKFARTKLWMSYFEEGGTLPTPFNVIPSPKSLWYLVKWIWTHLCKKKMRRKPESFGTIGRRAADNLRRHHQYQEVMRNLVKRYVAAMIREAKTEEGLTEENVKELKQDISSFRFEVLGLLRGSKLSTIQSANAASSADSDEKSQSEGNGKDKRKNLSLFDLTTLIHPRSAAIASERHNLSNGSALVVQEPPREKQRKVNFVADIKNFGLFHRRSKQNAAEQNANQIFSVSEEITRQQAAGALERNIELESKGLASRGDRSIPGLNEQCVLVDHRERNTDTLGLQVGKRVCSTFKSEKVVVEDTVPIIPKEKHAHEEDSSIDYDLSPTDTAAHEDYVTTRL
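system = HEK293 cells stably co-expressing mouse TRPC4beta and mu-opioid receptor | schedule = Fluo4 dye loading 45 min at room temperature, 110 s recording | measure = B-scored integrated calcium fluorescence ratio | signal = Fluo4 calcium-sensitive dye fluorescence, kinetic, 1 Hz baseline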
TRPC4 block = blocks the mouse TRPC4 cation channel; Q9QUQ5; HEK293 TRPC4beta/mu-opioid, DAMGO-evoked Fluo4 calcium flux; stronger effect = lower value; B-score at 10 µM; 300,000 compounds, 0.39% hits; AID 2247;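 active means B-score over 3 SD under the library average, no early fluorescence shift, positive overall ratio signal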
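Assay system: HEK293 cells with stable TRPC4beta plus mu-opioid receptor expression. Dosing: single dose. Measured by: Fluo4 Ca2+ flux fluorescence. Also added: DAMGO in two steps, submaximal then maximal. Read-out: B score from integrated Fluo4 fluorescence ratio.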
TRPC6 inhibitor = mouse TRPC6 channel inhibition; Q61143; HEK293-TRPC6, membrane potential dye, ACh-evoked depolarization; stronger effect = lower value; B-score at 10 µM; 310,000 compounds, 1.1% hits; AID 2553;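 active means B-score under library mean minus 3 SD, initial fluorescence not abnormally high, positive integrated signal ratio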;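 further: B-score derived from integrated fluorescence ratio over the kinetic read; more negative B-score means stronger inhibition of depolarization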
Kir21 block = Kir2.1 (mouse) channel inhibition; AID 1672; 310,000 compounds, 0.85% hits; HEK293-Kir2.1, FluxOR thallium flux fluorescence; stronger effect = lower value; B-score at 10 µM;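 active means fluorescence ratio B-score at or below minus 3 SD of library scores, with starting-brightness B-score within 2 SD, cut at about -4.2 in these data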;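 further: channel flux triggered by added potassium and thallium sulfate stimulus; B-score of peak minus minimum fluorescence over baseline after thallium stimulus; more negative B-score means stronger Kir2.1 block with less thallium influx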
TRPC4 PAM = TRPC4 (mouse) allosteric potentiation | Q9QUQ5 | HEK293 TRPC4beta/mu-opioid, DAMGO EC20, Fluo-4 Ca2+ flux; stronger effect = higher value | B-score at 10 µM | 310,000 compounds, 0.42% hits | AID 2227;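 active means B-score of calcium response area above 5 SD of library B-scores, with initial fluorescence ratio within 5 SD of library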;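 further: B-score of integrated fluorescence ratio over time as area under calcium response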
TRPC6 activator = activators of mouse TRPC6 channel; Q61143; HEK293-TRPC6 membrane potential dye fluorescence; stronger effect = higher value; B-score at 10 µM; 310,000 compounds, 0.13% hits; AID 2550;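 active means B-score of the integrated fluorescence ratio above library mean plus 3 SD, and starting fluorescence ratio within library mean plus 5 SD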;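 further: higher score means more depolarization so channel activation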
An asterisk follows results filed as active. Sampled rows, rich in hits. Any-hit rate of the full collection: about 3%.

`O=C(NCCCN1CCN(CCCNC(=O)c2cccc(Cl)c2)CC1)c1cccc(Cl)c1` gave TRPC4 agonist inactive, TRPC4 block inactive, TRPC6 inhibitor inactive, Kir21 block -0.01, TRPC4 PAM 18* and TRPC6 activator inactive.
Screening c1ccc(-c2csc3ncnc(N4CCc5ccccc5C4)c23)cc1 returned TRPC4 agonist inactive, TRPC4 block inactive, TRPC6 inhibitor inactive, Kir21 block -8.5*, TRPC4 PAM inactive and TRPC6 activator inactive.
For O=C1c2ccccc2C(=O)c2c1ccc(C(=O)N1CCCCC1)c2NCCO the results were TRPC4 agonist inactive, TRPC4 block inactive, TRPC6 inhibitor inactive, Kir21 block 0.29, TRPC4 PAM inactive and TRPC6 activator inactive.
COc1ccc(N(C(=O)CNC(=O)c2ccco2)C(C(=O)NCC2CCCO2)c2ccccc2)cc1 (stereo unspecified) was read as TRPC4 agonist inactive, TRPC4 block inactive, TRPC6 inhibitor inactive, Kir21 block -0.9, TRPC4 PAM 11* and TRPC6 activator inactive.
For Nc1c2c(nc3sc4c(c13)CCCC4)CCCCCC2 the results were TRPC4 agonist inactive, TRPC4 block inactive, TRPC6 inhibitor inactive, Kir21 block 1.4, TRPC4 PAM inactive and TRPC6 activator inactive.
CC(C)c1ccc(C2=NN(c3ccccc3)C(=O)CC2)cc1 was read as TRPC4 agonist inactive, TRPC4 block inactive, TRPC6 inhibitor inactive, Kir21 block 1.4, TRPC4 PAM 11* and TRPC6 activator inactive.
For Cc1ccc(CSCC(=O)Nc2ccccc2C(=O)O)cc1 the results were TRPC4 agonist inactive, TRPC4 block inactive, TRPC6 inhibitor inactive, Kir21 block 1.3, TRPC4 PAM inactive and TRPC6 activator inactive.
Cc1ccc(C(C)C)c(OCC(=O)Nc2ccccc2N2CCN(C)CC2)c1 was read as TRPC4 agonist inactive, TRPC4 block inactive, TRPC6 inhibitor inactive, Kir21 block -5.1*, TRPC4 PAM inactive and TRPC6 activator inactive.
For CN(C)CCCN(C(=O)c1ccc(S(=O)(=O)N2CCOCC2)cc1)c1nc2ccc(F)cc2s1 the results were TRPC4 agonist 57*, TRPC4 block inactive, TRPC6 inhibitor inactive, Kir21 block -0.58, TRPC4 PAM inactive and TRPC6 activator inactive.
CCCc1ccc(OCc2ccc(C(=O)N3CCCC3)o2)cc1 was read as TRPC4 agonist inactive, TRPC4 block inactive, TRPC6 inhibitor inactive, Kir21 block -0.06, TRPC4 PAM 26* and TRPC6 activator inactive.
`Cc1cc2c(ncn2Cc2ccccc2)c(N)c1C` gave TRPC4 agonist inactive, TRPC4 block inactive, TRPC6 inhibitor inactive, Kir21 block 0.61, TRPC4 PAM inactive and TRPC6 activator inactive.
`Cc1cc(-c2nnc(SCC(=O)Nc3ccccc3C(F)(F)F)o2)c(C)n1-c1ccccc1` gave TRPC4 agonist inactive, TRPC4 block inactive, TRPC6 inhibitor inactive, Kir21 block -0.12, TRPC4 PAM inactive and TRPC6 activator inactive.
`Cc1nnc(SCC(=O)NC2CCCC2)n1C(C)C` gave TRPC4 agonist inactive, TRPC4 block inactive, TRPC6 inhibitor inactive, Kir21 block -1.3, TRPC4 PAM inactive and TRPC6 activator inactive.
`Cc1cc(OCC(=O)NNC(=S)NC(=O)c2ccc(Br)o2)ccc1Cl` gave TRPC4 agonist inactive, TRPC4 block inactive, TRPC6 inhibitor inactive, Kir21 block -0.63, TRPC4 PAM 16* and TRPC6 activator inactive.
`CN(C(=O)COc1ccccc1C(=O)NCCOc1ccccc1)c1ccccc1` gave TRPC4 agonist inactive, TRPC4 block inactive, TRPC6 inhibitor inactive, Kir21 block -7.5*, TRPC4 PAM inactive and TRPC6 activator inactive.
